Test results reported in ChEMBL document CHEMBL1145162, “6-aryl-8H-indeno[1,2-d]thiazol-2-ylamines: A1 adenosine receptor agonist allosteric enhancers having improved potency” (J Med Chem, 2005).

Tests used:
[1] = target: T1, Adenosine receptor A1 (Homo sapiens) (UniProt P30542); experiment: (§1) In vitro allosteric enhancer (AE) activity for adenosine A1 receptor at 50 uM
T1 sequence (whole entry): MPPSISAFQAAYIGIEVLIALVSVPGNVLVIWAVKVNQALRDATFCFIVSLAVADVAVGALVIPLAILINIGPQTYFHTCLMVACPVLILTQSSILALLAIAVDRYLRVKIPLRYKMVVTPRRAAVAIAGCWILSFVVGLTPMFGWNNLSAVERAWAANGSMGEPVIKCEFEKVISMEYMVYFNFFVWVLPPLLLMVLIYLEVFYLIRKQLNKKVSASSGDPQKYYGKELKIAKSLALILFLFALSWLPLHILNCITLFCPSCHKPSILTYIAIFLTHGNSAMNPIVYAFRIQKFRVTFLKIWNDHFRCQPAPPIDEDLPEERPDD
Method in brief: (§2)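 Single-point screen on membranes from CHO-K1 cells stably expressing hA1AR. Candidate enhancer was added at 50 μM final for 5 min. Dissociation was then started with 8-cyclopentyltheophylline plus GTPγS and run 10 min. Score = % specific agonist binding remaining; two to three assays, each in triplicate.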

[2] = target: Adenosine receptor A2a (Homo sapiens) (UniProt P29274); experiment: In vitro allosteric enhancer (AE) activity for adenosine A2A receptor at 50 uM
Sequence of Adenosine receptor A2a (Homo sapiens) (P29274 whole entry): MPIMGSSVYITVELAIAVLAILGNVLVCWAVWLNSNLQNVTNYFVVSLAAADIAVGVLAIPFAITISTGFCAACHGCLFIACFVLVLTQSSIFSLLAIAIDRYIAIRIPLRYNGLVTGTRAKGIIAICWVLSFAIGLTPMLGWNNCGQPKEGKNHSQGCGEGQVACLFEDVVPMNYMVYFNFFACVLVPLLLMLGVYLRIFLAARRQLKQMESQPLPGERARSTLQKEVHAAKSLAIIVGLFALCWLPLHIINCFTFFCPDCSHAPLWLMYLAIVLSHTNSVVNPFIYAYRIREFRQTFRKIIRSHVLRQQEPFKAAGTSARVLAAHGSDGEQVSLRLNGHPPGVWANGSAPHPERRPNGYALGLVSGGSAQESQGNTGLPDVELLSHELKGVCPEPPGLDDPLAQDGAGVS

[3] = target: T2, Adenosine receptor A3 (Homo sapiens) (UniProt P0DMS8); experiment: In vitro allosteric enhancer (AE) activity for adenosine A3 receptor at 50 uM
T2 sequence (whole entry): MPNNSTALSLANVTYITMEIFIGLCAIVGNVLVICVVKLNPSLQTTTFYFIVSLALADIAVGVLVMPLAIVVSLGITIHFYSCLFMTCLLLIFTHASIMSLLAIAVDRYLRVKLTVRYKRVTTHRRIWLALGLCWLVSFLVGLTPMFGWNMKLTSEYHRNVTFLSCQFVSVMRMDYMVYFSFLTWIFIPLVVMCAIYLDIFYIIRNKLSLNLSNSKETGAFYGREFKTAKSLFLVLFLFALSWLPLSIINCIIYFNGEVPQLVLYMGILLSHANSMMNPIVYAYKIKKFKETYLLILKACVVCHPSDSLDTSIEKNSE

[4] = target: T2, Adenosine receptor A3 (Homo sapiens); experiment: Inhibition of human adenosine receptor A3 at 10 uM
[5] = target: T3, Adenosine receptor A1 (Rattus norvegicus) (UniProt P25099); experiment: Allosteric enhancer (AE) activity against rat adenosine A1 receptor
T3 sequence (whole entry): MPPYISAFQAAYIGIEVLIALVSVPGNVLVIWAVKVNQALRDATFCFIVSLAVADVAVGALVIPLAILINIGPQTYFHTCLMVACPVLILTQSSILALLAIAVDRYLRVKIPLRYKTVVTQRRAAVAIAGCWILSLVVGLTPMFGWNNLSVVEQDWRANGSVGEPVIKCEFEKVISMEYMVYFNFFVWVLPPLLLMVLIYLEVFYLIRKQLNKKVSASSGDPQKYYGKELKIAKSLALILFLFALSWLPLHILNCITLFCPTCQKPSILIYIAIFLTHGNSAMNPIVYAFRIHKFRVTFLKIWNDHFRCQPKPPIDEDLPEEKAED

[6] = target: T1, Adenosine receptor A1 (Homo sapiens); experiment: Inhibition of human adenosine receptor A1 at 10 uM
Method in brief: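 CHO-K1 hA1AR membranes at 0.5 mg/mL in 10 mM HEPES pH 7.4 with 1 mM EDTA, 1 U/mL adenosine deaminase, 5 mM MgCl2 and 2 nM [3H]CPX. Mixed 1:1 with buffer containing 20 μM enhancer. Equilibrium 3 h at room temperature; 100 μM NECA defined nonspecific binding. Inhibition expressed relative to control specific binding; duplicate assays.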

Adenosine receptor A1 = target: T4, Adenosine receptor A1 (Homo sapiens, UniProt P30542); experiment: Antagonist activity against adenosine A1 receptor; type: functional; design: concentration or dose not given beside the values
T4 sequence (P30542 whole entry): T1 sequence (whole entry)
Method in brief: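 Equilibrium binding on CHO-K1 hA1AR membranes (15 μg) in 10 mM HEPES pH 7.4, 1 mM EDTA, 1 U/mL adenosine deaminase, 4 nM [3H]CPX. Mixed with an equal volume of 200 μM enhancer in HEPES–10% DMSO; 200 μM NECA for nonspecific binding. Incubated 3 h at room temperature, then filtered.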

[7] = target: T1, Adenosine receptor A1 (Homo sapiens); experiment: Allosteric enhancer (AE) activity against human adenosine A1 receptor at 50 uM; method in brief: as §2
[8] = target: T1, Adenosine receptor A1 (Homo sapiens); experiment: In vitro allosteric enhancer (AE) activity for adenosine A1 receptor maximal score from curve fitting
[9] = target: T1, Adenosine receptor A1 (Homo sapiens); experiment: Allosteric enhancer activity against adenosine A1 receptor
[10] = target: T1, Adenosine receptor A1 (Homo sapiens); experiment: as §1; method in brief: as §2; remark: listed apart in the source
[11] = target: T1, Adenosine receptor A1 (Homo sapiens); experiment: as §1; method in brief: as §2; remark: listed apart in the source

inhibition [4]	inhibition [6]	Inhibition (Adenosine receptor A1)	EC50 [9]	SMILES	Alloste ic enhan er (AE) [1]	Alloste ic enhan er (AE) [2]	Alloste ic enhan er (AE) [3]	Alloste ic enhan er (AE) [5]	Alloste ic enhan er (AE) [7]	Allosteric enhancer (AE) [8]	Alloste ic enhan er (AE) [10]	Alloste ic enhan er (AE) [11]
				Nc1nc2c(s1)Cc1cc(-c3ccsc3)ccc1-2	68.8%	0%	3.8%					
22.5%	10.5%	11.6%		Nc1nc2c(s1)Cc1cc(-c3ccc4c(c3)OCO4)ccc1-2	82%	0%	2.9%	48.8%	90.7%	91%		
		> 8.7%	> 10 µM	Cc1cc(C)cc(-c2ccc3c(c2)Cc2sc(N)nc2-3)c1	10.5%	0%	0%					
		> 10%	7.3 µM	Cc1ccc(C)c(-c2ccc3c(c2)Cc2sc(N)nc2-3)c1	47.7%	0%	0%			51%		
		> 10%	> 10 µM	Nc1nc2c(s1)Cc1cc(-c3ccc(C(F)(F)F)cc3)ccc1-2	8.9%	0%	0%					
		> 10%	> 10 µM	Nc1nc2c(s1)Cc1cc(-c3cccc(F)c3)ccc1-2	42.8%	0%	3.6%					
				Nc1nc2c(s1)Cc1cc(-c3cccs3)ccc1-2	32%	0%	1.8%					
		> 10%	> 10 µM	Nc1nc2c(s1)Cc1cc(-c3cccc(Cl)c3)ccc1-2	22.7%	0%	1%					
		34.4%	> 10 µM	Cc1ccccc1-c1ccc2c(c1)Cc1sc(N)nc1-2	36.6%	0%	0%					
		> 10%	> 10 µM	Nc1nc2c(s1)Cc1cc(-c3cccc(C(F)(F)F)c3)ccc1-2	15.8%	0%	0%					
		19.3%	> 10 µM	COc1cccc(-c2ccc3c(c2)Cc2sc(N)nc2-3)c1	64%	0%	1.8%					
38.6%	23.1%	12.5%		CN(C)c1ccc(-c2ccc3c(c2)Cc2sc(N)nc2-3)cc1	81%	3.4%	24.8%	31.7%	67.9%		81.8%	
		30.1%	> 10 µM	Cc1ccc(-c2ccc3c(c2)Cc2sc(N)nc2-3)cc1C	52%	0%	0%					
		8.3%	> 10 µM	Nc1nc2c(s1)Cc1cc(-c3cccc([N+](=O)[O-])c3)ccc1-2	13%	0%	0%					
		> 13%	3 µM	Nc1nc2c(s1)Cc1cc(-c3cccc4ccccc34)ccc1-2	61.2%	0%	4.2%			65.6%		
		> 4.2%	> 10 µM	Nc1nc2c(s1)Cc1cc(-c3ccc4ccccc4c3)ccc1-2	38.6%	0%	4.5%					
		11.8%	> 10 µM	COc1cc(-c2ccc3c(c2)Cc2sc(N)nc2-3)cc(OC)c1OC	23.3%	0%	0.8%					

inhibition [4]	inhibition [6]	Inhibition (Adenosine receptor A1)	EC50 [9]	SMILES	Alloste ic enhan er (AE) [1]	Alloste ic enhan er (AE) [2]	Alloste ic enhan er (AE) [3]	Alloste ic enhan er (AE) [5]	Alloste ic enhan er (AE) [7]	Allosteric enhancer (AE) [8]	Alloste ic enhan er (AE) [10]	Alloste ic enhan er (AE) [11]
		> 10%	> 10 µM	Nc1nc2c(s1)Cc1cc(-c3ccccc3)ccc1-2	8.2%	0%	1.6%					
		36.7%	> 10 µM	Nc1nc2c(s1)Cc1cc(-c3ccc(O)cc3)ccc1-2	4%	0%	1%					
		> 10%	5.1 µM	Nc1nc2c(s1)Cc1cc(-c3ccccc3C(F)(F)F)ccc1-2	50.1%	0%	6.6%			57%		
				COc1ccc2cc(-c3ccc4c(c3)Cc3sc(N)nc3-4)ccc2c1	24.4%	0%	0%					
		36.7%	> 10 µM	Nc1nc2c(s1)Cc1cc(-c3cccc(O)c3)ccc1-2	10%	0%	1%					
		8.3%	6.3 µM	Nc1nc2c(s1)Cc1cc(-c3ccccc3[N+](=O)[O-])ccc1-2	40.1%	0%	0%			49.7%		
		> 10%	> 10 µM	Nc1nc2c(s1)Cc1cc(-c3ccc(F)cc3)ccc1-2	54.4%	0%	11.8%					
		13.2%	> 10 µM	Nc1nc2c(s1)Cc1cc(-c3ccccc3F)ccc1-2	4.9%	0%	3.6%					
		18%	> 10 µM	COc1ccc(-c2ccc3c(c2)Cc2sc(N)nc2-3)c(OC)c1OC	64.5%	0.3%	0%					
		> 10%	> 10 µM	Nc1nc2c(s1)Cc1cc(-c3ccccc3Cl)ccc1-2	36.7%	0%	0%					
		16%	> 10 µM	COc1ccc(-c2ccc3c(c2)Cc2sc(N)nc2-3)c(OC)c1	73%	0%	1.9%					
37.6%	25.2%	13.3%		COc1ccc(-c2ccc3c(c2)Cc2sc(N)nc2-3)cc1	87%	0%	18%	32.3%	72%			90.2%
				Nc1nc2c(s1)Cc1cc(-c3cc4ccccc4o3)ccc1-2	51%	0.8%	11.9%					
			> 10 µM	Cc1sc(N)c(C(=O)c2cccc(C(F)(F)F)c2)c1C	20%	0%	5%					
		43.5%	> 10 µM	COc1ccccc1-c1ccc2c(c1)Cc1sc(N)nc1-2	38%	0%	1%					
		8%	> 10 µM	Nc1nc2c(s1)Cc1cc(-c3ccc(Cl)c(Cl)c3)ccc1-2	45.3%	0%	0%			22.6%		
